Screening data from PubChem BioAssay.
RAD52 anneal inh = inhibitors of human RAD52 DNA annealing | P43351 | inhibition, % at 18.7 µM | recombinant RAD52 DNA annealing, FRET fluorescence | 0.46% of 360,000 active;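 active = every replicate showing at least 50% inhibition; inconclusive = mean inhibition at least 50% but not in every replicate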
Target sequence (P43351 whole entry, looked up): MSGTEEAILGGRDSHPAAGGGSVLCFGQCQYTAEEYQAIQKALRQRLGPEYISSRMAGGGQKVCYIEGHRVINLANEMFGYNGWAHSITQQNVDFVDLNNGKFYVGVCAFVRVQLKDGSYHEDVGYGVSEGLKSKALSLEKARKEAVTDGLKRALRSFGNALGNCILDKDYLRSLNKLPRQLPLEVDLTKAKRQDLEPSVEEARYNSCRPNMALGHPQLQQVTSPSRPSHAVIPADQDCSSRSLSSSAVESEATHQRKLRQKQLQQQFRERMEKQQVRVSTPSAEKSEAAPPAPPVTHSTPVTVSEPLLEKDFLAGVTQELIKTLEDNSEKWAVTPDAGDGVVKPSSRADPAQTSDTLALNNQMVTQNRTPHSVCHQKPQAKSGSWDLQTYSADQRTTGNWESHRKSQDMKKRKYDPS
PDI inh = PDI (human) enzyme inhibition; PDI insulin aggregation turbidity, A650, 90 min; inhibition, % at 10 µM; 0.052% of 350,000 active;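 active = mean inhibition across replicates of 30% or more, whatever share of single replicates reach that level; inconclusive = mean inhibition below 30% while every single replicate reaches 30%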
CAL PDZ FP-1 = blocks peptide binding to the human CAL PDZ domain; Q9HD26; purified CAL PDZ, TMR-peptide fluorescence polarization, 1 h; inhibition, % at 24.9 µM; 0.92% of 300,000 active;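 active = mean inhibition of at least 30% with at least half of replicates also reaching 30%; inconclusive = no clear call, values can overlap the other calls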;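 note: 0% = DMSO neutral control and 100% = excess unlabeled competitor peptide PRC23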
RAD54 branch = blocks human RAD54 Holliday junction branch migration | inhibition, % at 10.4 µM | FAM/BHQ fluorescence | AID 602329 | 0.14% of 360,000 active | Q92698;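 active = mean normalized replicate activity at least 40 and at least half of replicates scoring 40 or more; inconclusive = only one of the two criteria met; inactive = mean below 40 and under half of replicates reaching 40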;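 note: 0% = median of neutral control wells and 100% = median of positive control wells; inhibitors cause a drop in the FAM fluorescence signal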
ERp5 inh = blocks human ERp5 reductase activity on insulin. Q15084. ERp5 insulin aggregation, absorbance 650 nm, 90 min. inhibition, % at 9.99 µM. 0.05% of 350,000 active. AID 651711;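 active = mean replicate inhibition above about 25%, with every replicate also reaching it, limit read from the data, passing the limit was not always enough; inconclusive = only one of those two criteria met; inactive = neither criterion met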
CAL PDZ FP-2 = blocks peptide binding to human CAL PDZ domain; Q9HD26; 0.02% of 330,000 active; AID 504414; purified CAL PDZ, TMR-peptide fluorescence polarization, 1 h; inhibition, % at 20 µM;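 active = highest replicate inhibition of at least 40%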;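 note: plate controls were DMSO neutral control wells for no effect and unlabeled competitor peptide control wells for full effect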
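material = purified tagged CAL PDZ domain construct (CerCALP) | buffer or medium = sodium phosphate/NaCl buffer pH 7.4 with TCEP, IgG, Thesit | reagent = TMR-labelled reporter peptide T*-PRC34 bound in PDZ groove | incubation = 1 h room-temperature incubation prior to read | measured by = fluorescence polarization (mP) | evaluation = percent inhibition from loss of millipolarization | control set = unlabelled peptide and DMSO controls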
DNA binding = counter-screen for Rad54 inhibitors: DNA binding compounds. shares compounds with RAD54 branch. Acridine orange-DNA displacement, fluorescence polarization, 20 min. AC50, µM (top dose mostly 35 µM), without a hit: top-dose activity change, negative = DNA binding. 8% of 460 active;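 active = signal drop giving an AC50 within twice the top valid tested concentration of each sample, actives reach about 35 µM in these data; inactive = activity opposite to expected, plus the rest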;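 note: polarization loss reports compound binding to salmon sperm DNA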
Numbers without * were called inactive; i = inactive; ? = inconclusive; nt = no result given. Most compounds without a hit are left out; they make up all but 1% or so of the library.

SMILES	RAD52 anneal inh	PDI inh	CAL PDZ FP-1	RAD54 branch	ERp5 inh	CAL PDZ FP-2	others
CCn1c(=O)c2c(nc3n2CCN3c2ccccc2)n(C)c1=O	-9.3	-4.2	-3.7	-1.9	3.0	-0.2
CCC(=O)N(C)C[C@@H]1Oc2cc(C#CCC3CCCC3)ccc2S(=O)(=O)N([C@@H](C)CO)C[C@@H]1C	-2.5	nt	nt	-0.5	-10.2	nt
CCNC1CCC(Nc2ccnc3cc(Cl)ccc23)CC1 (centres undefined)	12.8	0.7	-3.6	54.7*	3.4	-1.1	DNA binding=-2.2%
Cc1cccc(CS(=O)(=O)Cc2ccc(C(=O)O)o2)c1	nt	-0.6	74.6*	-4.3	nt	-1.3
C[C@H]1CCCCO[C@H](CN(C)Cc2ccccc2)[C@@H](C)CN([C@@H](C)CO)C(=O)c2cc(NC(=O)c3ccncc3)ccc2O1	-0.9	nt	nt	5.2	4.3	nt
COc1cc(NCCCNC(C)C)c2nccc(C)c2c1	60.5*	0.8	nt	83.5*	5.6	0.6	DNA binding=-5.4%
Oc1cccc2ccc(Nc3ccccn3)nc12	nt	15.1	-1.9	94.3*	nt	-1.7	DNA binding=-9.2%
Cc1ccc2nc3c(cc(C(=O)NCCN4CCOCC4)c(=N)n3CCCN3CCOCC3)c(=O)n2c1	nt	15.6	-0.5	65.9*	nt	-2.2	DNA binding=-15.4%
CCN1CCN(c2nn3c(=O)c4ccccc4nc3c3ccccc23)CC1	nt	-1.0	nt	57.0*	nt	-2.5	DNA binding=i
Cc1ccc2[nH]c(=O)c3cc(C(=O)NCCN4CCN(C)CC4)sc3c2c1	26.1	nt	0.6	57.3*	7.9	-1.8	DNA binding=-13.3%
CCOc1cc2[nH]c(=O)n(Cc3ccc(C(=O)NCCCN4CCC(C)CC4)cc3)c(=O)c2cc1OCC	48.0	-5.6	-9.1	59.8*	-0.6	-5.0	DNA binding=-9.1%
COc1cccc2c1-c1c(O)cccc1C2=O	-29.1	2.5	-5.6	?	-0.8	-0.9	DNA binding=-18.7%
COc1ccc(C(=O)CN2CCN(CCN3C(=O)c4cccc5cccc(c45)C3=O)CC2)cc1	-5.5	1.2	-3.6	64.0*	3.3	-1.6	DNA binding=-18.9%
C[C@H](CO)N1C[C@H](C)[C@@H](CN(C)C(=O)Nc2ccc(C(F)(F)F)cc2)Oc2c(NS(=O)(=O)c3ccc(Cl)cc3)cccc2C1=O	-10.5	nt	nt	-11.4	-5.6	nt
CCOC(=O)CSc1nnc([C@H](Cc2ccccc2)NC(=O)OC(C)(C)C)o1	nt	-5.0	1.4	-4.0	nt	-1.1
O=S(=O)(c1ccccc1)N1CC[C@@H]2[C@H](CO)Nc3ccc(C#Cc4cccc(F)c4)cc3[C@@H]21	3.7	nt	nt	-0.1	-5.4	nt
O=C(c1nc2ccccn2c1CNCCCn1ncc2ccccc21)N1CCOCC1	-28.6	10.0	8.9	nt	-16.1	0.1
O=C(CSc1nnc(N2CCCC2)n1-c1ccccc1Cl)N1CCN(c2ccccn2)CC1	-8.4	0.0	40.2*	2.0	-7.2	-0.4
CN(C)C(=O)[C@H]1[C@H](CO)[C@H]2Cn3c(ccc(-c4cccc(F)c4)c3=O)[C@@H]1N2Cc1ccccc1	2.3	nt	nt	1.7	2.7	nt
COc1cccc(-c2nc(NCCN3CCOCC3)c3ccccc3n2)c1O	nt	-13.3	-10.9	109.4*	nt	-0.5	DNA binding=-4.3%
CC(C)CC#Cc1ccc([C@H]2[C@H]3CN(C(=O)NC4CCCC4)CCCCN3[C@H]2CO)cc1	7.8	nt	nt	-17.8	0.6	nt
NC(=O)C1CCN(c2nc(-c3cccnc3)cs2)CC1	10.9	1.7	-3.4	59.7*	8.6	0.4	DNA binding=13.6%
CN1CCN(CCNC(=O)c2cc3c(=O)n(C)c4ccccc4c3n2C)CC1	19.5	nt	nt	63.6*	2.1	-0.2	DNA binding=0.4%
CCNC(=O)C[C@H]1CC[C@H]2[C@@H](COc3ccc(NC(=O)Cc4cccs4)cc3C(=O)N2C)O1	7.5	nt	nt	6.8	-1.0	nt
CC(C)Sc1nnc(SCC(=O)NCCCN2CCCC2=O)s1	-6.5	8.2	44.1*	4.7	5.3	0.0
SMILES	RAD52 anneal inh	PDI inh	CAL PDZ FP-1	RAD54 branch	ERp5 inh	CAL PDZ FP-2	others
CC1c2cccn2CCN1S(=O)(=O)c1ccc(F)cc1 (centres undefined)	-11.4	-0.4	73.8*	-8.6	-3.2	-0.5
Oc1ccc(Nc2ccnc3cc(Cl)ccc23)cc1	-4.2	-5.2	-6.4	58.0*	1.6	-0.2	DNA binding=-11.8%
O=C(NCc1cccs1)C1CCCN1S(=O)(=O)c1ccccc1F (centres undefined)	nt	6.7	86.0*	-5.0	nt	nt
C[C@H](CO)N1C[C@H](C)[C@H](CN(C)Cc2ccccn2)Oc2ncc(C#CC(C)(C)O)cc2C1=O	-19.6	nt	nt	-5.5	5.8	nt
CN(C)Cc1cc2ccccc2c2c1COC2	3.8	-5.3	1.1	-7.2	-1.9	0.2
Cn1c(C(=O)NCCCN2CCc3ccccc3C2)cc2c(=O)n(C)c3ccccc3c21	20.0	nt	nt	19.2	-4.1	-3.9
COc1cccc(OC)c1OCCCCCCN1CCN(C)CC1	6.4	-5.3	0.2	0.7	3.2	-1.6
O=C(COc1ccc(Cl)cc1)Nc1nnc(-c2ccco2)o1	-18.4	-8.4	45.6*	nt	-1.2	-1.4
CCN(CC)CCNC(=O)c1cc2c(=O)n(C)c3ccccc3c2n1C	38.6	nt	nt	60.8*	5.8	-0.7	DNA binding=-11.9%
COCCCNCCC(CCC(C)C)c1ccc2c(c1)OCO2 (centres undefined)	-9.4	-0.8	nt	?	-0.7	nt	DNA binding=13.3%
CC=Cc1ccc2n(c1=O)C[C@@H]1[C@@H](CO)[C@H](C(=O)NC3CCC3)N(CCC(F)(F)F)[C@H]21 (mixture of isomers)	5.1	nt	nt	nt	-1.7	nt
COc1ccc2[nH]c3c(NCCN4CCCCC4)ncnc3c2c1	nt	-4.9	-3.7	48.5	nt	1.7
CCCC#Cc1cnc2c(c1)C(=O)N([C@@H](C)CO)C[C@H](C)[C@H](CN(C)C(=O)Cc1cccnc1)O2	1.8	nt	nt	5.3	-8.7	nt
CN1CCCCN2[C@H](CO)[C@H](c3ccc(Br)cc3)[C@@H]2C1	-10.7	nt	nt	3.2	-0.4	nt
C[C@@H]1CN([C@@H](C)CO)C(=O)Cc2cc(NS(=O)(=O)c3ccc(Cl)cc3)ccc2O[C@H]1CN(C)S(C)(=O)=O	7.7	nt	nt	-13.5	-3.6	nt
C[C@H]1CN([C@@H](C)CO)C(=O)c2cc(/C=C/c3ccccc3)cnc2O[C@H]1CN(C)C(=O)c1ccc(F)cc1	13.7	nt	nt	-37.5	3.7	nt
